# From paper PMC7606109 (Acta Pharmaceutica Sinica. B, 2020)
# Experiment: MTT cell toxicity assay
# Type: cell-based
# Conditions: human, HeLa cells
# Summary of the method: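 HeLa cells grown in DMEM with 10% heat-inactivated FBS and 1% penicillin/streptomycin, 5% CO2, 37 °C. Exponentially growing cells were seeded at 2–6 × 10^3 per well and left 24 h, then exposed to graded test compound concentrations for 48 h. MTT (5 mg/mL stock) was added for 2–4 h at 37 °C. Formazan was dissolved in DMSO and read at 492 nm. Mean ± SD, n = 3.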
smiles,measurement,value
"NS(=O)(=O)NCCNc1nonc1C(=NO)Nc1ccc(F)c(Br)c1 [Epa, Epacadostat]",IC50 at 48 h,> 40 µM
